Reference: ChEMBL document CHEMBL1781963, “Discovery of novel hepatoselective HMG-CoA reductase inhibitors for treating hypercholesterolemia: a bench-to-bedside case study on tissue selective drug distribution” (Bioorg Med Chem Lett, 2011)

Tests used:
[1] = system: Hepatocyte; assay: Drug uptake in sandwich-cultured human hepatocytes assessed per mg of protein at 1 uM in presence of rifamycin SV; format: ADME, cell-based
How it was run: (§1)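 Rat or human hepatocytes were cultured in sandwich configuration with a Matrigel overlay and compound uptake was measured. Active uptake was assessed by inhibition with the pan-OATP inhibitor rifamycin SV. Rosuvastatin/pravastatin served as positive control and midazolam as negative control.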

[2] = Fraction unbound in rat liver at 1 uM; format: ADME, tissue-based
How it was run: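 Unbound fraction in rat liver tissue, measured at 1 μM drug.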

[3] = Fraction unbound in human plasma at 0.5 ug/ml; format: ADME, cell-free
How it was run: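 Unbound fraction in rat, dog or human plasma, measured at a drug concentration of 0.5 μg/mL.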

[4] = system: Hepatocyte; assay: Drug uptake in sandwich-cultured rat hepatocytes assessed per mg of protein at 1 uM; format: ADME, cell-based; how it was run: as §1
[5] = molecular target: T1, OATP1B2 (Rattus norvegicus, UniProt Q9QZX8); assay: Drug uptake by rat hepatic OATP1B2 transporters expressed in CHO cells at 1 uM relative to wild type CHO cells; format: ADME, cell-based; settings: CHO cells expressing rat OATP1B2, read-out: FC
T1 sequence (Q9QZX8 whole entry): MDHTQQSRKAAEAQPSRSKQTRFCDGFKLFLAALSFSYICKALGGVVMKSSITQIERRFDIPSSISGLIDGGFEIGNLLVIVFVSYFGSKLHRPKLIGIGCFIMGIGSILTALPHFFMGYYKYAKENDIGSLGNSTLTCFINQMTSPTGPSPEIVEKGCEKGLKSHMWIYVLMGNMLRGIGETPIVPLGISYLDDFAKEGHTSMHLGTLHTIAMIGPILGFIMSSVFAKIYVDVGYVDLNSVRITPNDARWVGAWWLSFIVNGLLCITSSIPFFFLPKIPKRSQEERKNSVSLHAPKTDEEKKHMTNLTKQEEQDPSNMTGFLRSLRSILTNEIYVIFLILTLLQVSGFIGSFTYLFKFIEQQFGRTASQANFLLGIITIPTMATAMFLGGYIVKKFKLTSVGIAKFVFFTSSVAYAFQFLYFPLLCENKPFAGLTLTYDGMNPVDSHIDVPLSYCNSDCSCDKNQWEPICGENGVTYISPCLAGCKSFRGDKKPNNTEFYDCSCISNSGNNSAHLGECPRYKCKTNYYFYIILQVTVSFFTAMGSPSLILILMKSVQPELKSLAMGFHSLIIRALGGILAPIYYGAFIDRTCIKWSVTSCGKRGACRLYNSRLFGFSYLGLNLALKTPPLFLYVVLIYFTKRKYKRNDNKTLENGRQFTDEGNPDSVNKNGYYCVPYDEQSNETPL
How it was run: (§2)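 Individual hepatic OATP transporters were over-expressed in CHO or HEK293 cells: rat rOatp1a1, rOatp1a4 and rOatp1b2, and human hOATP1B1, hOATP1B3 and hOATP2B1. Substrate uptake is expressed as fold difference relative to the wild-type parental line. Rosuvastatin/pravastatin served as positive control and midazolam as negative control in each assay.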

[6] = molecular target: T2, OATP1B3 (Homo sapiens, UniProt Q9NPD5); assay: Drug uptake by human hepatic OATP1B3 transporter expressed in HEK293 cells at 1 uM relative to wild-type HEK293 cells; format: ADME, cell-based; settings: HEK293 cells expressing human OATP1B3, read-out: FC; how it was run: as §2
T2 sequence (Q9NPD5 whole entry): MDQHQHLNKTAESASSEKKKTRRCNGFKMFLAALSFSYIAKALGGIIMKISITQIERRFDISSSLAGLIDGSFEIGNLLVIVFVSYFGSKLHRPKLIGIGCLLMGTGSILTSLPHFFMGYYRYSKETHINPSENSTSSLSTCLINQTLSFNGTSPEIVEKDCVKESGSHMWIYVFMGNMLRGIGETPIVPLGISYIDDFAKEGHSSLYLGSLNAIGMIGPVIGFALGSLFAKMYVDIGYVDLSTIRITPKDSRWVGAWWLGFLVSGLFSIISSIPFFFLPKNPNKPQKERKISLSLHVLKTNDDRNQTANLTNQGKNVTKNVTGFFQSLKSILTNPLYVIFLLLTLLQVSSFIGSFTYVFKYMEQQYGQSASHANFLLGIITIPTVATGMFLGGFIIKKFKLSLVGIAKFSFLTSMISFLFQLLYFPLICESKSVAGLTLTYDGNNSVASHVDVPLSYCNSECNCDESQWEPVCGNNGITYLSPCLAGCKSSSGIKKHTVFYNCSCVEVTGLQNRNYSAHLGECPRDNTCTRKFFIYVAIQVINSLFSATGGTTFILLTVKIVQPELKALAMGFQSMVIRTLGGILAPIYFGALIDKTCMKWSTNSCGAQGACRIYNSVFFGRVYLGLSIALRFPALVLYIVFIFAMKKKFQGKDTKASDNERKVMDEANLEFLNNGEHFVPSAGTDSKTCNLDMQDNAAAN

[7] = molecular target: T3, OATP2B1 (Homo sapiens, UniProt O94956); assay: Drug uptake by human hepatic OATP2B1 transporter expressed in HEK293 cells at 1 uM relative to wild-type HEK293 cells; format: ADME, cell-based; settings: HEK293 cells expressing human OATP2B1, read-out: FC; how it was run: as §2
T3 sequence (O94956 whole entry): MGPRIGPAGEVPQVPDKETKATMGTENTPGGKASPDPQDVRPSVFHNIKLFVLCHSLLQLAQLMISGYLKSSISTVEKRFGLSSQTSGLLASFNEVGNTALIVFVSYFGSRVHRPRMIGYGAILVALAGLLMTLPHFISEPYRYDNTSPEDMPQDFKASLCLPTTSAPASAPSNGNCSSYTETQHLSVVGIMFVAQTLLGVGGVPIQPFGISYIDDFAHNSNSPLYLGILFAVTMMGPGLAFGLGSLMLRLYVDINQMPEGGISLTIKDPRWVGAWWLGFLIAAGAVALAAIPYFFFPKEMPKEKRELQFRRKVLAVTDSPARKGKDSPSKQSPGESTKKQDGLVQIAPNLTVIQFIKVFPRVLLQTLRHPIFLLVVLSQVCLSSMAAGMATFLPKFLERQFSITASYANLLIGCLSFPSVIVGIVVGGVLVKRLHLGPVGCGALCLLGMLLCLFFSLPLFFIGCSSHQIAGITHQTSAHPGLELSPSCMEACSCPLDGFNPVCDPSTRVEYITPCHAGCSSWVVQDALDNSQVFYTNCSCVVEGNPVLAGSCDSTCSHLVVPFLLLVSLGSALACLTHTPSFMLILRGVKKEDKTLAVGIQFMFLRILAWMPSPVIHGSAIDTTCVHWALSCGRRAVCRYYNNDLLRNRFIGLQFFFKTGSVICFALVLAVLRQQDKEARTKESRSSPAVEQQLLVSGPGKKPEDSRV

Structure (SMILES) | Drug uptake [1] [%] | fraction unbound at 1 µM [2] | fraction unbound at 0.5 ug/ml [3] | Drug uptake [4] [pmol/min/mg] | uptake ratio at 1 µM [5] | uptake ratio at 1 µM [6] | uptake ratio at 1 µM [7]
O=C([O-])C[C@H](O)C[C@H](O)CCn1c(-c2ccc(F)cc2)nc(C(=O)NCc2cccc(F)c2)c1C1CC1.[Na+] | 97 | 0.23 | 0.29 | 17 | 1.8 | 34.5 | 7.1
Cc1ccc(CNC(=O)c2nn(-c3ccc(F)cc3)c(CC[C@@H](O)C[C@@H](O)CC(=O)O)c2C(C)C)cc1 | 78 | 0.052 | 0.051 | 14 | 2.9 | 11.1 | 2.1
Cc1ncc2n1-c1ccc(Cl)cc1C(c1ccccc1F)=NC2 [MIDAZOLAM] | – | – | – | – | 1.1 | 0.9 | 0.8
CC[C@H](C)C(=O)O[C@H]1C[C@H](O)C=C2C=C[C@H](C)[C@H](CC[C@@H](O)C[C@@H](O)CC(=O)O)[C@H]21 [PRAVASTATIN] | – | – | – | – | 3.6 | 13 | –
CC(C)c1nc(N(C)S(C)(=O)=O)nc(-c2ccc(F)cc2)c1/C=C/[C@@H](O)C[C@@H](O)CC(=O)O [ROSUVASTATIN] | 85 | 0.17 | 0.17 | 24 | – | 3.7 | 5.5
